From ChEMBL document CHEMBL1128538, “Novel antagonists of platelet-activating factor. 1. Synthesis and structure-activity relationships of benzodiazepine and benzazepine derivatives of 2-methyl-1-phenylimidazo[4,5-c]pyridine” (J Med Chem, 1995) come the findings set out here.

What is called ED50 is the dose that gives a 50% effect, or the effect in half of the subjects. The low end stands for an effect at a small dose, the high end for a need for a large dose.

Sequence of Platelet-activating factor receptor (Mus musculus) (Q62035 whole entry): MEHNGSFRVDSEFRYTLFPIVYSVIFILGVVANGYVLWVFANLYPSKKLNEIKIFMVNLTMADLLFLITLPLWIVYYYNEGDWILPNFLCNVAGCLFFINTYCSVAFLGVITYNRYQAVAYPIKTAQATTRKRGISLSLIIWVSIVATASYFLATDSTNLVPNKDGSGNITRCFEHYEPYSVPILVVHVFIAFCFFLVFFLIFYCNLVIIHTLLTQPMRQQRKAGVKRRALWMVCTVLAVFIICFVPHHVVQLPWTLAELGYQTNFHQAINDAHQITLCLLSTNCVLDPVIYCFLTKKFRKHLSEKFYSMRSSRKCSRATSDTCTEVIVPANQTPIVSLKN

For the first assay, the target named is Platelet-activating factor receptor (Mus musculus) (UniProt Q62035). The assay can be described thus: Ability to protect mice from lethal effects after administration of PAF (Platelet-Activating Factor). Format: functional, organism-based. In short, it runs like this:
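Mice received the test agent orally and were then given a lethal PAF injection. ED50 was taken as the oral dose that protected the animals from PAF-induced death.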
`Cc1nc2cnccc2n1-c1ccc(C2=Nc3ccccc3NC(=O)C2)cc1` displayed an ED50 of 0.5 mg/kg.
Still for that read-out and setting: the same measure for `Cc1nc2cnccc2n1-c1ccc(C2CC(=O)N(C)c3cc(Cl)c(Cl)cc3C2)cc1` (stereo not given): 0.03 mg/kg.
The same measure, in the same setting: the same measure for `Cc1nc2cnccc2n1-c1ccc(C2=Nc3cc(Cl)c(Cl)cc3NC(=O)C2)cc1`: 0.07 mg/kg; for `Cc1nc2cnccc2n1-c1ccc(C2=Nc3ccccc3N(C)C(=O)C2)cc1`: 0.03 mg/kg.
The same measure, in the same setting: the same measure for `Cc1nc2cnccc2n1-c1ccc(C2=CCC(=O)c3ccccc3N2)cc1`: 0.75 mg/kg.
With `Cc1nc2cnccc2n1-c1ccc(C2=Nc3cc(Cl)c(Cl)cc3C(=O)NC2)cc1`, the ED50 was 0.2 mg/kg. Compared with the last compound, the ED50 is about 3.8-fold lower.
The same measure, in the same setting: for `Cc1cc2c(cc1C)NC(=O)CC(c1ccc(-n3c(C)nc4cnccc43)cc1)=N2` the value was 0.12 mg/kg; for `Cc1nc2cnccc2n1-c1ccc(C2CC(=O)Nc3cc(Cl)c(Cl)cc3C2)cc1` (stereo not given), 0.05 mg/kg.

Another assay deals with Mus musculus. The assay can be described thus: The compound was tested for their ability to protect mice from lethal effects after administration of PAF (Platelet-Activating Factor). Format: functional. In short, it runs like this:
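Mice were given the compound orally and then a lethal injection of PAF. The value is the oral dose (ED50) that protected the mice from PAF-induced death.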
`Cc1nnc2n1-c1sc3c(c1C(c1ccccc1Cl)=NC2)CC(C(=O)N1CCOCC1)C3` (stereo not given) [BEPAFANT] showed an ED50 of 0.1 mg/kg.
On the same count and under the same terms, the same measure for `CCOC(=O)C1=C(c2ccc(-n3c(C)nc4cnccc43)cc2)NC(C)=C(C(=O)Nc2ccccn2)C1c1ccccc1Cl` (stereo not given): 0.26 mg/kg.
